Experimental data from different studies.
Lines come from different studies, so protocols differ.
AMY2: Pancreatic alpha-amylase (AMY2, Sus scrofa, UniProt P00690)
D14: D14 (Arabidopsis thaliana, UniProt Q9SQR3)

The inhibition of `O=c1cc(-c2ccc(O)cc2)oc2c(Br)c(O)c(Br)c(O)c12` is reported as 68.2% (AMY2; enzyme activity, inhibitor; 50 µM, 30 min).
For `Cc1cc(O)c(-c2ccc([C@@H](C)CN(C)C)cc2)c2c1[nH]c(=O)c1sccc12`, the inhibition was -4.95% (Ribosomal protein S6 kinase alpha-1, C-terminal kinase domain (RPS6KA1, Homo sapiens, UniProt Q15418); enzyme activity, inhibitor; 0.1 µM).
`O=c1c(O)c(-c2ccc(O)c(O)c2)oc2cc(O)cc(O)c12` gave an inhibition of 94.1% (AMY2; enzyme activity, inhibitor; 50 µM).
The remaining binding of `CCCCC(=O)Nc1ccc(-c2ccc3ncn(CCC)c(=O)c3c2)cn1` is reported as 100% (Tyrosine-protein kinase Fer (FER, Homo sapiens, UniProt P16591); binding, competition with immobilised ligand; 0.5 µM).
`CC1=CC(O/C=C2/C(=O)OC3c4ccccc4CC23)OC1=O` (racemic) has a ΔTm of -7.04 °C (D14; thermal stability, DSF; 10 µM).
For `C1=C/COCc2cc(ccc2OCCN2CCCC2)Nc2nccc(n2)-c2cccc(c2)COC/1`, the remaining binding was 75% (MAP kinase-activated protein kinase 5 (MAPKAPK5, Homo sapiens, UniProt Q8IW41); binding; 0.1 µM).
`CC1=C(/C=C/C(C)=C/C=O)C(C)(C)C[C@H](O)C1` has a ΔTm of -3.04 °C (D14; thermal stability, DSF; 50 µM).
With `C#Cc1cc(-c2cc(Nc3nc(N[C@@H](C)c4ccc(F)cn4)ncc3Cl)n[nH]2)ccc1C=O` the inhibition was 56.8% (Ribosomal protein S6 kinase alpha-1 (RPS6KA1, Homo sapiens, UniProt Q15418); enzyme activity, inhibitor; 0.2 µM).
With `O=c1c(O)c(-c2ccc(O)c(O)c2)oc2c(Br)c(O)c(Br)c(O)c12` the inhibition was 70.2% (AMY2; enzyme activity, inhibitor; 50 µM, 30 min).
For `CC1=C(/C=C/C(C)=C/C=O)C(C)(C)CCC1`, the ΔTm was -9.02 °C (D14; thermal stability, DSF; 100 µM).
